Experiment [1] relates to LoVo. Description: Ratio of IC50 against sensitive LoVo cell line and that of doxorubicin resistance LoVo cell line was determined after 1 hr exposure. It is filed as functional, Homo sapiens.
The test system of experiment [2] is LoVo. Description: Cytotoxicity against doxorubicin resistant LoVo cell line was determined against 144 hrs. It is filed as functional, cell-based. Conditions: Homo sapiens. The gist of the method: (§1)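 MTT assay on doxorubicin-sensitive LoVo and resistant LoVo/Dx cells, 24 h preincubation, then 1 h or 144 h drug exposure at 37 °C, 5% CO2. IC50 in nM. Resistance index is IC50 on LoVo/Dx divided by IC50 on LoVo.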

Experiment [3] has as its system LoVo. Description: Cytotoxicity against human LoVo cancer cell line was determined after 1 hr. It is filed as functional, cell-based. In a few lines: as §1
The test system of experiment [4] is LoVo. Description: Cytotoxicity against doxorubicin resistant LoVo cell line was determined against 1 hour. It is filed as functional, cell-based. Conditions: Homo sapiens. The gist of the method:
as §1

A short description of experiment [5]: Cytotoxicity is determined as the concentration required to inhibit the growth of human colon adenocarcinoma (HT-29) cell line.
The subject of another experiment is PC-3. In words: Cytotoxicity against human PC3 cancer cell line was determined after 1 hr. It is filed as functional, cell-based. Conditions: PC-3, 1 h. The gist of the method: (§2)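 MTT colorimetric assay. Cells seeded by growth characteristics and preincubated 24 h, then exposed to drug for 1 h or 144 h at 37 °C, 5% CO2. H460M, MKN45 and PC-3 were grown in RPMI 1640 with 10% FCS. HCT116 was grown in D-MEM with 10% FBS and 2 mM glutamine.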

The test system of a further experiment is Nucleic Acid. Description: Binding site preference is determined as the ratio of Poly (dA-dT)2 to Poly (dG-dC)2. It is filed as nucleic-acid assay. The gist of the method: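 Ethidium displacement fluorometry at pH 7.0 (10 mM Na2HPO4, 10 mM NaH2PO4, 1 mM EDTA) with 1.26 μM ethidium bromide and 1 μM [poly(dA-dT)]2 or [poly(dG-dC)]2, 20 °C. Ex 546 nm, em 595 nm, drug added serially from a DMSO stock. Preference taken from the [AT]/[GC] ratio of C50 values, counted significant only below 0.7 or above 1.3.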

For experiment [6], the system named is SNB-19. Description: Percent growth of CNS SNB-19 cell line was determined at 10e-5 M concentration after 48 hr of exposing. It is filed as functional, Homo sapiens. In a few lines:
(§3)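 NCI sulforhodamine B screen. Cells seeded by growth rate, 24 h drug-free, then 48 h exposure to 10^-8, 10^-6 or 10^-5 M. Protein-stain optical density expressed as percent growth relative to untreated control (100%); negative values indicate cell kill.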

Experiment [7] relates to DU-145. Description: Percent growth of prostate DU-145 cell line was determined at 10e-6 M concentration after 48 hr of exposing. It is filed as functional, Homo sapiens.
For experiment [8], the system named is DU-145. In words: Percent growth of prostate DU-145 cell line was determined at 10e-8 M concentration after 48 h of exposing. It is filed as functional, Homo sapiens.
Experiment [9] can be described thus: Percent growth of melanoma LOX IMV1 cell line was determined at 10e-5 M concentration after 48 hr of exposing. It is filed as functional, Homo sapiens. In a few lines: as §3
Experiment [10] can be described thus: Percent growth of melanoma LOX IMV1 cell line was determined at 10e-6 M concentration after 48 hr of exposing. It is filed as functional, Homo sapiens. The gist of the method: as §3
A short description of experiment [11]: Percent growth of melanoma LOX IMV1 cell line was determined at 10e-8 M concentration after 48 hr of exposing. It is filed as functional, Homo sapiens. In a few lines: as §3
The next experiment relates to MKN-45. In words: Cytotoxicity against human MKN45 cancer cell line was determined after 1 hr. Conditions: MKN-45, 1 h. It is filed as functional, cell-based. In a few lines: as §2
Another experiment relates to HCT-116. In words: Cytotoxicity against human HCT116 cancer cell line was determined after 1 hr. It is filed as functional, cell-based. As to conditions: HCT-116, 1 h. The gist of the method:
as §2

The test system of experiment [12] is SNB-19. Description: Percent growth of CNS SNB-19 cell line was determined at 10e-6 M concentration after 48 hr of exposing. It is filed as functional, Homo sapiens. In a few lines:
as §3

Experiment [13] has as its system SNB-19. Description: Percent growth of CNS SNB-19 cell line was determined at 10e-8 M concentration after 48 hr of exposing. It is filed as functional, Homo sapiens. The gist of the method:
as §3

Experiment [14] concerns 786-0. Description: Percent growth of renal 786-O cell line was determined at 10e-5 M concentration after 48 hr of exposing. It is filed as functional, Homo sapiens. In a few lines:
as §3

Experiment [15] deals with 786-0. Description: Percent growth of renal 786-O cell line was determined at 10e-6 M concentration after 48 h of exposing. It is filed as functional, Homo sapiens. In a few lines: as §3
The subject of experiment [16] is 786-0. Description: Percent growth of renal 786-O cell line was determined at 10e-8 M concentration after 48 h of exposing. It is filed as functional, Homo sapiens. In a few lines: as §3
The test system of experiment [17] is MCF7. Description: Percent growth of breast MCF-7 cell line was determined at 10e-6 M concentration after 48 h of exposing. It is filed as functional, Homo sapiens.
Experiment [18] has as its system MCF7. In words: Percent growth of breast MCF-7 cell line was determined at 10e-8 M concentration after 48 hr of exposing. It is filed as functional, Homo sapiens.
Experiment [19] deals with SW-620. In words: Percent growth of colon SW-620 cell line was determined at 10e-5 M concentration after 48 hr of exposing. It is filed as functional, Homo sapiens. The gist of the method: as §3
The test system of experiment [20] is SW-620. In words: Percent growth of colon SW-620 cell line was determined at 10e-6 M concentration after 48 hr of exposing. It is filed as functional, Homo sapiens. The gist of the method: as §3
The subject of experiment [21] is SW-620. In words: Percent growth of colon SW-620 cell line was determined at 10e-8 M concentration after 48 hr of exposing. It is filed as functional, Homo sapiens. In a few lines:
as §3

The test system of experiment [22] is NCI-H460. Description: Percent growth of lung NCI-H460 cell line was determined at 10e-5 M concentration after 48 hr of exposing. It is filed as functional, Homo sapiens. The gist of the method: as §3
Experiment [23] concerns NCI-H460. In words: Percent growth of lung NCI-H460 cell line was determined at 10e-6 M concentration after 48 hr of exposing. It is filed as functional, Homo sapiens. In a few lines:
as §3

Experiment [24] has as its system NCI-H460. Description: Percent growth of lung NCI-H460 cell line was determined at 10e-8 M concentration after 48 hr of exposing. It is filed as functional, Homo sapiens. In a few lines:
as §3

The test system of experiment [25] is MOLT-4. Description: Percent growth of leukemia MOLT-4 cell line was determined at 10e-5 M concentration after 48 hr of exposing. It is filed as functional, Homo sapiens. The gist of the method: as §3
The subject of experiment [26] is MOLT-4. In words: Percent growth of leukemia MOLT-4 cell line was determined at 10e-6 M concentration after 48 h of exposing. It is filed as functional, Homo sapiens. The gist of the method:
as §3

In experiment [27] the test system is MOLT-4. In words: Percent growth of leukemia MOLT-4 cell line was determined at 10e-8 M concentration after 48 hr of exposing. It is filed as functional, Homo sapiens. The gist of the method: as §3
In experiment [28] the test system is OVCAR-4. In words: Percent growth of ovarian OVCAR-4 cell line was determined at 10e-5 M concentration after 48 hr of exposing. It is filed as functional, Homo sapiens. The gist of the method:
as §3

The test system of experiment [29] is OVCAR-4. Description: Percent growth of ovarian OVCAR-4 cell line was determined at 10e-6 M concentration after 48 hr of exposing. It is filed as functional, Homo sapiens. The gist of the method: as §3
Experiment [30] deals with OVCAR-4. In words: Percent growth of ovarian OVCAR-4 cell line was determined at 10e-8 M concentration after 48 hr of exposing. It is filed as functional, Homo sapiens. The gist of the method: as §3
Experiment [31] relates to DU-145. In words: Percent growth of prostate DU-145 cell line was determined at 10e-5 M concentration after 48 hr of exposing. It is filed as functional, Homo sapiens.
A short description of experiment [32]: Cytotoxicity against human PC3 cancer cell line was determined after 144 hr. Conditions: Cancer cell lines. It is filed as cell-based. In a few lines:
as §2

The nature of experiment [33]: Cytotoxicity against human LoVo cancer cell line was determined after 144 hr. It is filed as cell-based. The gist of the method: as §1
A short description of experiment [34]: Cytotoxicity against human HCT116 cancer cell line was determined after 144 hr. It is filed as cell-based. Conditions: HCT-116, 144 h. The gist of the method:
as §2

The test system of experiment [35] is MCF7. Description: Percent growth of breast MCF-7 cell line was determined at 10e-5 M concentration after 48 hr of exposing. It is filed as functional, Homo sapiens.

`COc1cccc2c1C(=O)c1c(O)c3c(c(O)c1C2=O)C[C@@](O)(C(=O)CO)C[C@@H]3O[C@H]1C[C@H](N)[C@H](O)[C@H](C)O1` [DOXORUBICIN]: the Resistance index in the experiment on LoVo [1] was found to be 11. The IC50 with LoVo [2] was found to be 2300 nM; with LoVo [3], 810 nM; with LoVo [4], 9100 nM.
As for `CN(C)CCn1c(=O)c2ccc(NCCCN(C)CCCNc3ccc4c(=O)n(CCN(C)C)c(=O)n5c6ccccc6c(=O)c3c45)c3c(=O)c4ccccc4n(c1=O)c23`, the Resistance index in the experiment on LoVo [1] turned out to be 2.1. The IC50 is less than 0.1 nM in experiment [5]; 4.1 nM with PC-3; 3.1 nM in the experiment with LoVo [2]; 5.2 nM in the experiment with LoVo [3]; 11 nM in the experiment on LoVo [4]; 0.01 nM with MKN-45. For the same molecule, the IC50 came to 0.72 nM in the experiment with HCT-116, 1.6 nM in [32], 0.31 nM in experiment [33] and 0.1 nM in experiment [34]. Also, the Binding site preference in the experiment on Nucleic Acid worked out at 25. Also, the Growth with SNB-19 [6] is -53%; in the experiment on DU-145 [7], -13%; in the experiment with DU-145 [8] it was 37%; in [9], -82%; in experiment [10], -43%; in [11], 25%. For the same molecule, the Growth in the experiment with SNB-19 [12] is given as 7%; in the experiment on SNB-19 [13], 32%; in the experiment on 786-0 [14] it was -100%; with 786-0 [15] it was 4%; in the experiment with 786-0 [16], 34%; in the experiment on MCF7 [17] it was 0%. Further, the Growth with MCF7 [18] is given as 31%; in the experiment on SW-620 [19], -89%; with SW-620 [20], -25%; in the experiment with SW-620 [21], 26%; in the experiment with NCI-H460 [22], -95%; in the experiment on NCI-H460 [23], -22%. Further, the Growth with NCI-H460 [24] is 13%; with MOLT-4 [25], -71%; with MOLT-4 [26], -26%; with MOLT-4 [27], 9%; in the experiment with OVCAR-4 [28] it was -77%; in the experiment with OVCAR-4 [29], -53%. Moreover, the Growth with OVCAR-4 [30] was 15%; in the experiment on DU-145 [31], -98%; in the experiment on MCF7 [35], -96%.

Usually IC50 stands for the concentration that gives 50% inhibition. The low end stands for greater potency in that assay, the high end for weaker potency in that assay.

The values are drawn from ChEMBL document CHEMBL1138784, “Rational design, synthesis, and biological evaluation of bis(pyrimido[5,6,1-de]acridines) and bis(pyrazolo[3,4,5-kl]acridine-5-carboxamides) as new anticancer agents” (J Med Chem, 2004).
